ChEMBL document CHEMBL4402612, “Heterodimeric Analogues of the Potent Y1R Antagonist 1229U91, Lacking One of the Pharmacophoric C-Terminal Structures, Retain Potent Y1R Affinity and Show Improved Selectivity over Y4R” (J Med Chem, 2020)
pEC50, pKi: −log10 of the molar value. Positions of bridges follow the written chain, without caps; N, C: chain ends. Non-standard residues stand in square brackets, D forms with d. Residues, ends and D or L forms follow the SMILES beside them. Chains are numbered I, II in the order given. Dap = NC[C@H](N)C(=O)O

Experiments:
[1] = biological target: T1, Neuropeptide Y receptor type 1 (Homo sapiens, UniProt P25929); test: Displacement of (sCy5)-[Lys2 Arg4]-BVD15 from GFP-tagged Y1R in human HEK293T cells assessed as inhibitory constant incubated for 5 mins followed by (sCy5)-[Lys2 Arg4]-BVD15 addition and measured after 30 mins by fluorescence based assay; assay type: cell-based
T1 sequence (P25929 whole entry): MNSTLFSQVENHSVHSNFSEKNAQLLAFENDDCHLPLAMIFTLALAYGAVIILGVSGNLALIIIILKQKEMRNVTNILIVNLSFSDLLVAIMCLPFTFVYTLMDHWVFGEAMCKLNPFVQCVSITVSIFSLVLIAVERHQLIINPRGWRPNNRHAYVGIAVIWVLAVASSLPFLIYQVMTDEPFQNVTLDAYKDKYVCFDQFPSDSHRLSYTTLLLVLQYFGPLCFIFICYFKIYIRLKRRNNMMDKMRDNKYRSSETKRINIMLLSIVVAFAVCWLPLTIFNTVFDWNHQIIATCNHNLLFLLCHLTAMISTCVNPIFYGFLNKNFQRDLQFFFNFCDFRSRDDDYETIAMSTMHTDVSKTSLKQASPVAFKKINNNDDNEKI

[2] = biological target: T2, Neuropeptide Y receptor type 4 (Homo sapiens, UniProt P50391); test: Displacement of (sCy5)-[Lys2 Arg4]-BVD15 from GFP-tagged Y4R in human HEK293T cells assessed as inhibitory constant incubated for 5 mins followed by (sCy5)-[Lys2 Arg4]-BVD15 addition and measured after 30 mins by fluorescence based assay; assay type: cell-based
T2 sequence (P50391 whole entry): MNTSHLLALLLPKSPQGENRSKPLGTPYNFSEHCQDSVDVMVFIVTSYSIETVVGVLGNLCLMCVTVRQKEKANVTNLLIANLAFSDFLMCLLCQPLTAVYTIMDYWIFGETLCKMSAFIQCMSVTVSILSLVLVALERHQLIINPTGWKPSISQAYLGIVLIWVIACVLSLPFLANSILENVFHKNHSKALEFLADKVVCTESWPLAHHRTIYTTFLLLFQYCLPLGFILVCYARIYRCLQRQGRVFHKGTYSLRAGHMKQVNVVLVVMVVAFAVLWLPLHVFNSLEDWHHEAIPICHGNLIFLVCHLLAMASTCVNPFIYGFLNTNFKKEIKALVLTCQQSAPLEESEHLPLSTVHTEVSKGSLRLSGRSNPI
Outline: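 Competitors (10^-10–10^-6 M) added in HBSS/0.1% BSA with H33342 for 5 min, then 100 nM final (sCy5)-[Lys²Arg⁴]-BVD15 for 30 min at 37 °C. Washed and imaged confocally; granule counts per cell. Non-specific binding with 100 nM PP.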

Homo sapiens = organism: Homo sapiens; test: Selectivity index, ratio of Ki of GFP-tagged Y4R in human HEK293T cells to Ki GFP-tagged Y1R in human HEK293T cells; assay type: cell-based
Outline: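 Ratio of mean Ki values, Y4/Y1, from whole-cell competition binding in tetracycline-induced 293TR Y1-GFP or Y4-GFP cells. Tracer was 100 nM (sCy5)-[Lys²Arg⁴]-BVD15, added after 5 min competitor preincubation, then 30 min at 37 °C, with imaging read-out.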

[3] = biological target: T2, Neuropeptide Y receptor type 4; test: Agonist activity at Y4R in human HEK293T cells assessed as increase in beta-arrestin recruitment incubated for 60 mins by Hoechst 33342 dye based fluorescence analysis
[4] = biological target: T2, Neuropeptide Y receptor type 4; test: Agonist activity at Y4R in human HEK293T cells assessed as increase in beta-arrestin recruitment incubated for 60 mins by Hoechst 33342 dye based fluorescence analysis relative to pancreatic polypeptide
[5] = biological target: T3, Neuropeptide Y receptor type 1 (Homo sapiens) (UniProt P25929); test: Potency index, ratio of Ki of compound to Ki of 1229U91 for displacement of (sCy5)-[Lys2 Arg4]-BVD15 from GFP-tagged Y1R in human HEK293T cells assessed as inhibitory constant incubated for 5 mins followed by (sCy5)-[Lys2 Arg4]-BVD15 addition and measured after 30 mins by fluorescence based assay
T3 sequence (whole entry): T1 sequence (P25929 whole entry)

pKi [1]: 9.24
pKi [2]: 6.61
pEC50 [3]: 8.12
Rmax [4]: 49.1%
Ki ratio [5]: 2
Structure (SMILES): CC[C@H](C)[C@H](N)C(=O)N[C@H]1CCC(=O)NC[C@@H](C(=O)N[C@@H](Cc2ccc(O)cc2)C(=O)N[C@@H](CCCNC(=N)N)C(=O)N[C@@H](CC(C)C)C(=O)N[C@@H](CCCNC(=N)N)C(=O)N[C@@H](Cc2ccc(O)cc2)C(N)=O)NC(=O)[C@@H]2CCCN2C(=O)[C@@H](NC(=O)[C@@H](N)[C@@H](C)CC)CCC(=O)NC[C@@H](C(=O)N[C@@H](Cc2ccc(O)cc2)C(=O)N[C@@H](C)C(=O)N[C@@H](CC(C)C)C(=O)N[C@@H](CCCNC(=N)N)C(=O)N[C@@H](Cc2ccc(O)cc2)C(N)=O)NC(=O)[C@@H]2CCCN2C1=O (I: H-IEP[Dap]YALRY-NH2 / II: H-IEP[Dap]YRLRY-NH2; amide I:2-II:4, I:4-II:2)
Ratio Ki (Homo sapiens): 419
